Source: PubChem (Broad Institute)
T cruzi growth-1 – T. cruzi intracellular proliferation inhibitors, primary screen, cell-based, beta-gal Tulahuen parasites, NIH3T3 host, luminescence. T. cruzi beta-gal in NIH3T3, GalScreen luminescence, 90 h. inhibition, % at 8.34 µM. hit rate 5.9% among 77,000;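 active = mean inhibition above about 93%, with at least 55% of replicates each passing it, limit read from the data, passing the limit was not always enough; inconclusive = only one of those two conditions holds; inactive = neither condition holds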
IDH1 mut inh – inhibitors of IDH1 R132H reductase, primary screen, biochemical, plate reader, single point; inhibition, % at 10 µM; hit rate 0.18% among 70,000; AID 624101, 2012; Isocitrate dehydrogenase [NADP] cytoplasmic (Homo sapiens), O75874; diaphorase/resazurin fluorescence, 60 min; in the data active = inhibition above about 34%; inconclusive = no clear call, values can overlap the other calls; inactive = below about 11%;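 also: 0% = DMSO and 100% = no enzyme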
Target sequence (O75874 whole entry R132H): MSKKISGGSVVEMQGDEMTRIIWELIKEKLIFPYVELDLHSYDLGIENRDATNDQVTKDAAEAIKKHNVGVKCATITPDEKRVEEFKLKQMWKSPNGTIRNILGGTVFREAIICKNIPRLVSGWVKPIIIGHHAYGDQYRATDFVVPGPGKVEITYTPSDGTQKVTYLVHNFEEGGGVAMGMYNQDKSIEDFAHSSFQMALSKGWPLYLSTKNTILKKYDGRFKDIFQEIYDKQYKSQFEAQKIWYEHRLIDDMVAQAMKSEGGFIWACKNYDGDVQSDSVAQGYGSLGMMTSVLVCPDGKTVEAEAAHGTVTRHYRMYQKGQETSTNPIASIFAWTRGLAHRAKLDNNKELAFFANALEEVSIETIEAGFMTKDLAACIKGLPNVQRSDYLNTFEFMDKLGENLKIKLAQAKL
KDM4C inh – inhibitors of GASC-1 (KDM4C) histone demethylase, primary screen, biochemical, single concentration HTS; Lysine-specific demethylase 4C (Homo sapiens), Q9H3R0; GST-KDM4C 2-372, H3K9me3 peptide, LANCE TR-FRET; inhibition, % at 12.5 µM; hit rate 0.15% among 96,000; AID 720574, 2013;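 active = mean replicate inhibition above about 25%, with at least 55% of replicates also reaching it, limit read from the data, passing the limit was not always enough; inconclusive = only one of those two conditions met; inactive = neither condition met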
Target sequence (Q9H3R0 2-372 limits assumed): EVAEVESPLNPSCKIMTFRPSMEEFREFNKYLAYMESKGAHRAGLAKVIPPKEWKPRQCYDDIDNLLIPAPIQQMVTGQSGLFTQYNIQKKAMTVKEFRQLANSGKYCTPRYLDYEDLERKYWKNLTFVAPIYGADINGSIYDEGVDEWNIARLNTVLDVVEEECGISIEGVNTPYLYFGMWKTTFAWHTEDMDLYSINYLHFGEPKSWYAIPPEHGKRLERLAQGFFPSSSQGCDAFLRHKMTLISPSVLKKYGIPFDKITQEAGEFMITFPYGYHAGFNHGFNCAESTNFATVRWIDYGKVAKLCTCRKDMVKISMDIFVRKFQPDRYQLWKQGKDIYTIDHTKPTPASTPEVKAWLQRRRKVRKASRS
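Test system – GST-tagged GASC-1 (JMJD2C) catalytic fragment, aa 2-372 · Medium – HEPES buffer, pH 7.5, plus ascorbate · Reagent – H3K9me3 peptide with Fe(II)/2OG · Compound – one test concentration per compound · Timing – 30 min reaction, 60 min detection, RT · Technique – TR-FRET with Eu antibody and ULight streptavidin, EDTA stop · Read-out basis – inhibition from TR-FRET ratio decrease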
T cruzi growth-2 – T. cruzi intracellular proliferation inhibitors, confirmation, cell-based, NIH3T3 host, beta-gal parasite, luminescence, cherry-pick; shares compounds with T cruzi growth-1; T. cruzi beta-gal in NIH3T3, GalScreen luminescence, 90 h; inhibition, % at 8.35 µM; hit rate 72% among 5,600;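 active = mean replicate inhibition above about 95% and at least 55% of replicates individually reaching it, limit read from the data; inconclusive = only one of the two criteria is met; inactive = neither criterion is met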
T cruzi growth-3 – inhibitors of intracellular T. cruzi replication, confirmation, NIH3T3 host cells, beta-gal parasites, cherry-pick, set 2; shares compounds with T cruzi growth-1; inhibition, % at 2.09 µM; AID 651740, 2012; T. cruzi beta-gal in NIH3T3, GalScreen luminescence, 90 h; hit rate 21% among 5,600;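 active = mean inhibition above about 95%, with at least 55% of replicates also reaching it, limit read from the data; inconclusive = meets just one of the two conditions; inactive = meets neither condition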;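 also: plate controls were neutral control median for no effect and positive control median for full effect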
NIH3T3 tox – cytotoxicity in mouse NIH/3T3 fibroblasts, confirmation, cytotoxicity control for T. cruzi proliferation inhibitor project, cell-based, cherry-pick, single point; cytotoxicity (signal decrease), % at 8.35 µM; AID 651742, 2012; shares compounds with T cruzi growth-1; NIH/3T3 viability, CellTiter-Glo ATP luminescence, 90 h; hit rate 14% among 5,600;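 active = mean signal decrease across replicates above about 35% based on untreated-well scatter, with enough replicates individually passing, limit read from the data; inconclusive = no rule stated though some were filed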;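 also: 0% = median of neutral control wells and 100% = median of positive control wells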
NIH3T3 tox 2 – NIH/3T3 fibroblast cytotoxicity, confirmation, cytotoxicity control, cell-based, cherry-pick, single point, set 2; inhibition, % at 24.9 µM; AID 651744, 2012; hit rate 56% among 5,600; shares compounds with T cruzi growth-1; NIH/3T3 viability, CellTiter-Glo ATP luminescence, 90 h;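 active = mean loss of cell viability signal at or above a set limit, and enough replicates individually reaching it; inconclusive = meets only the mean limit or only the replicate share; inactive = meets neither condition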;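 also: 0% = median of neutral control wells and 100% = median of positive control wells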
* = called active by the depositor; ? = inconclusive; . = not tested or not shown; ! = a repeat was not active. The sample as a whole holds a higher share of hits than the screen did.

SMILES | T cruzi growth-1 | IDH1 mut inh | KDM4C inh | T cruzi growth-2 | T cruzi growth-3 | NIH3T3 tox | NIH3T3 tox 2
O=C(O)C[C@@H]1C[C@H]2c3cc(NC(=O)C4CCC4)ccc3O[C@H]2[C@@H](CO)O1 | . | . | 1 | . | . | . | .
Cc1cc(C(=O)Nc2cccc3c2O[C@@H](CN(C)C(=O)Nc2ccc4c(c2)OCO4)[C@@H](C)CN([C@H](C)CO)C3=O)n(C)n1 | -136 | -1 | -2 | . | . | . | .
C[C@@H]1CN([C@@H](C)CO)S(=O)(=O)c2ccc(-c3ccncc3)cc2O[C@@H]1CN(C)Cc1ccc(Oc2ccccc2)cc1 | ? | 0 | 1 | 99* | 108* | 74* | 74*
Cc1noc(C)c1NC(=O)Nc1cccc2c1O[C@H](CN(C)Cc1ccc(C(F)(F)F)cc1)[C@H](C)CN([C@@H](C)CO)C2=O | 39 | 4 | 9 | . | . | . | .
CC(C)C#Cc1cnc2c(c1)C(=O)N([C@@H](C)CO)C[C@@H](C)[C@@H](CN(C)C(=O)c1ccc3c(c1)OCO3)O2 | . | . | -4 | . | . | . | .
COCC#Cc1ccc([C@@H]2[C@H]3CN(C(=O)COC)CCCCN3[C@H]2CO)cc1 | 25 | . | -1 | . | . | . | .
COc1ccc(C#Cc2cnc3c(c2)C(=O)N([C@@H](C)CO)C[C@H](C)[C@H](CN(C)C(=O)Nc2cccc(OC)c2)O3)cc1 | 58 | . | 0 | . | . | . | .
C[C@H]1CCCCO[C@@H](CN(C)Cc2ccc3c(c2)OCO3)[C@@H](C)CN([C@@H](C)CO)C(=O)c2cc(NC(=O)Nc3ccccc3)ccc2O1 | 94 | . | 1 | . | . | . | .
COC(=O)c1ccccc1NC(=O)Cn1nc([N+](=O)[O-])c(Br)c1C | . | 0 | . | . | . | . | .
CCCN(C)C[C@H]1OCCCC[C@H](C)Oc2ccc(NC(=O)C3CCCCC3)cc2C(=O)N([C@H](C)CO)C[C@H]1C | 108* | 3 | 0 | 99* | 72 | -29 | -14
COc1ccc2c3c(n(C)c2c1)[C@H](CO)N(CC1CC1)CC31CCN(C(=O)c2ccc(F)cc2)CC1 | . | . | -2 | . | . | . | .
Cc1ccc(S(=O)(=O)Nc2ccc3c(c2)C(=O)N([C@H](C)CO)C[C@H](C)[C@H](CN(C)S(=O)(=O)c2ccc(Cl)cc2)OCCCC[C@@H](C)O3)cc1 | ? | . | 15 | 101* | 85 | 26 | 21
O=C(C[C@@H]1C[C@H]2c3cc(NC(=O)C4CCC4)ccc3O[C@H]2[C@@H](CO)O1)NCCc1ccccc1 | 8 | 0 | -1 | . | . | . | .
Cc1ccc(S(=O)(=O)N(C)C[C@H]2OCCCC[C@@H](C)Oc3ccc(NC(=O)Nc4ccc(C(F)(F)F)cc4)cc3C(=O)N([C@H](C)CO)C[C@@H]2C)cc1 | . | . | -1 | . | . | . | .
C=C(C(=O)O)C(O)CCC1(C)C2CC3C(C2)C31C (stereo unspecified) | . | 2 | . | . | . | . | .
C[C@@H]1CCCCO[C@@H](CN(C)CC2CCCCC2)[C@H](C)CN([C@H](C)CO)C(=O)c2cc(NC(=O)Nc3ccccc3)ccc2O1 | 94 | 0 | -1 | . | . | . | .
C[C@@H]1CN([C@H](C)CO)C(=O)c2cc(C3=CCCC3)cnc2O[C@@H]1CN(C)C(=O)Cc1ccncc1 | 96* | . | 0 | 25 | -13 | -9 | 28*
CO[C@H]1CN(C)C(=O)c2ccc(NC(=O)Nc3cccc(F)c3)cc2OC[C@@H](C)N(C(C)=O)C[C@H]1C | -47 | 0 | 0 | . | . | . | .
C[C@@H]1CN([C@H](C)CO)C(=O)CCCn2cc(nn2)CO[C@@H]1CN(C)C(=O)c1ccncc1 | 76 | -2 | 0 | . | . | . | .
COC(=O)[C@H]1[C@H](CO)[C@H]2Cn3c(ccc(-c4ccc(F)cc4)c3=O)[C@H]2N1C(=O)C1CC1 | 73 | . | 0 | . | . | . | .
CC(C)CC#Cc1ccc([C@H]2[C@@H](CO)N3CCCCN(C(=O)NC4CCCC4)C[C@@H]23)cc1 | 118* | . | 0 | 110* | 79 | 19 | 104*
COc1ccc(S(=O)(=O)N2C[C@@H](O)COC[C@@H]3O[C@H](CC(=O)NCc4ccc(Cl)c(Cl)c4)CC[C@H]32)cc1 | 143* | . | 0 | 110* | 36 | ? | 33*
COc1ccc(NC(=O)Nc2ccc3c(c2)C(=O)N([C@H](C)CO)C[C@H](C)[C@H](CN(C)S(=O)(=O)c2ccc(F)cc2)OCCCC[C@@H](C)O3)cc1 | 18 | . | -2 | . | . | . | .
COCC(=O)N1CCCCN2[C@H](CO)[C@@H](c3ccc(-c4ccc(OC)cc4)cc3)[C@H]2C1 | 97* | . | 0 | 32 | 18 | 5 | 10
CCCCC/C=C/C=C/C(O)CCCCCCCC(=O)O (stereo unspecified) | . | 9 | . | . | . | . | .
SMILES | T cruzi growth-1 | IDH1 mut inh | KDM4C inh | T cruzi growth-2 | T cruzi growth-3 | NIH3T3 tox | NIH3T3 tox 2
Cc1ccc(-c2cnc3c(c2)C(=O)N([C@H](C)CO)C[C@H](C)[C@@H](CN(C)Cc2ccccc2F)O3)cc1 | 109*! | -1 | -2 | 108* | 60 | 5 | 69*
C[C@@H]1CCCCO[C@@H](CN(C)Cc2ccncc2)[C@@H](C)CN([C@@H](C)CO)C(=O)c2cc(NC(=O)NC3CCCCC3)ccc2O1 | 103* | -1 | 0 | 35 | 1 | -31 | 3
COc1cccc(C#Cc2cnc3c(c2)C(=O)N([C@H](C)CO)C[C@@H](C)[C@@H](CN(C)C)O3)c1 | 90 | -1 | 2 | . | . | . | .
COc1ccc(S(=O)(=O)N2CCCCN3[C@H](C2)[C@H](c2ccc(-c4cccnc4)cc2)[C@@H]3CO)cc1 | 104* | . | -1 | 87 | 16 | 13 | 22
C[C@@H]1CN([C@@H](C)CO)C(=O)c2cc(Br)cnc2O[C@@H]1CN(C)C(=O)Nc1ccc(F)cc1 | -114 | 0 | -3 | . | . | . | .
C[C@@H]1CCCCO[C@@H](CN(C)C(=O)CCCN(C)C)[C@@H](C)CN([C@H](C)CO)C(=O)c2cc(N(C)C)ccc2O1 | 108*! | 0 | 0 | 55 | 1 | 8 | 9
C[C@@H]1CN([C@H](C)CO)C(=O)c2cccc(NC(=O)c3ccc(-c4nccs4)cc3)c2O[C@@H]1CN(C)Cc1ccc(-c2ccccc2)cc1 | 36 | -3 | -4 | . | . | . | .
COc1cccc(-c2cnc3c(c2)C(=O)N([C@H](C)CO)C[C@@H](C)[C@@H](CN(C)Cc2ccc(F)cc2)O3)c1 | . | -1 | 3 | . | . | . | .
COc1ccc(S(=O)(=O)N(C)C[C@@H]2OCCCC[C@H](C)Oc3ccc(N(C)C)cc3C(=O)N([C@@H](C)CO)C[C@@H]2C)cc1 | 63 | 6 | -3 | . | . | . | .
C[C@@H]1CN([C@@H](C)CO)C(=O)Cc2cc(NC(=O)C3CCCCC3)ccc2O[C@H]1CN(C)S(C)(=O)=O | 30 | 0 | 1 | . | . | . | .
Cc1ccc(NC(=O)CCCN2C(=O)c3ccccc3C2=O)c([N+](=O)[O-])c1 | . | 0 | . | . | . | . | .
COc1ccccc1C#Cc1ccc([C@H]2[C@@H](C#N)N(C(=O)C3CCCC3)[C@H]2CO)cc1 | . | . | -3 | . | . | . | .
Cc1noc(C)c1S(=O)(=O)N(C)C[C@H]1Oc2ccc(NC(=O)CCCCCC(=O)Nc3ccccc3N)cc2CC(=O)N([C@H](C)CO)C[C@@H]1C | . | -1 | 0 | . | . | . | .
